Blank lines part the entries; values can stand above or below the compound they belong to.
Key:
[1] = test system: Alpha-1D/Alpha-1A adrenergic receptor (Homo sapiens); experiment: Ratio of binding affinity towards Alpha1d to Alpha-1A
[2] = molecular target: T1, D(4) dopamine receptor (Homo sapiens) (UniProt P21917); experiment: Compound at 1 uM was tested for the inhibition of radioligand [3H]spiperone binding to recombinant human Dopamine receptor D4
T1 sequence (whole entry): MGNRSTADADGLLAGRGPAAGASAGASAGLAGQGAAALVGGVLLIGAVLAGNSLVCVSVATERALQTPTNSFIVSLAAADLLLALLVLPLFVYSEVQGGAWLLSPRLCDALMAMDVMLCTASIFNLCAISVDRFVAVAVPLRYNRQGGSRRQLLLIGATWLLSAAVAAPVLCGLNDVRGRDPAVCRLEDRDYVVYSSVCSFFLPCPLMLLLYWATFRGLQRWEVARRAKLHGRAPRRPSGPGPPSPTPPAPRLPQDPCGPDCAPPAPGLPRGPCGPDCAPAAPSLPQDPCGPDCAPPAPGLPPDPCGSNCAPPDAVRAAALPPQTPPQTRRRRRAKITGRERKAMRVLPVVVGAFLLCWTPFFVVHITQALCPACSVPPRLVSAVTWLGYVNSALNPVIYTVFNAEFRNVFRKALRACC
How it was run: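 Recombinant human D4.7 in CHO cell membranes; [3H]spiperone for 120 min at 25 °C, pH 7.4 Tris-HCl/NaCl/EDTA; haloperidol (10 μM) for nonspecific binding. Compound at 1 μM, percent inhibition determined in duplicate; filtration, scintillation counting.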

[3] = molecular target: T2, 5-hydroxytryptamine receptor 1A (Homo sapiens, UniProt P08908); experiment: Binding affinity towards recombinant human 5-hydroxytryptamine 1A receptor was determined using [3H]8-OH-DPAT as radioligand
How it was run: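 Human 5-HT1A receptor expressed in CHO cells, membranes used. [3H]8-OH-DPAT, 60 min at 25 °C in Tris-HCl/NaCl/EDTA buffer, pH 7.4. Metergoline (10 μM) gave nonspecific binding. Filtered, scintillation counted. Ki from IC50 (nonlinear regression) by Cheng–Prusoff, mean ± SEM of three independent experiments.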

Histamine H1 receptor = Histamine H1 receptor (Cavia porcellus, UniProt P31389); experiment: Binding affinity towards histamine H1 receptor was determined in guinea pig brain using [3H]pyrilamine as radioligand
How it was run: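 Guinea pig brain membranes as source of central H1 receptors; [3H]pyrilamine, 25 °C for 60 min in 50 mM Tris-HCl, 150 mM NaCl, 5 mM EDTA, pH 7.4; nonspecific binding with 1 μM pyrilamine. Filtration, scintillation counting. Ki by Cheng–Prusoff from fitted IC50, mean ± SEM of three experiments.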

[4] = molecular target: Serotonin 1 (5-HT1) receptor (Rattus norvegicus, UniProt P28564+P30940+P19327+P28565); experiment: Binding affinity towards central 5-hydroxytryptamine 1 receptor was determined in rat cerebral cortex using [3H]5-HT as radioligand; assay type: tissue-based
How it was run: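 Rat cerebral cortex membranes incubated with [3H]5-HT for 10 min at 37 °C in 50 mM Tris-HCl, 150 mM NaCl, 5 mM EDTA, pH 7.4. Nonspecific binding defined with 10 μM 5-HT. Filtration, then liquid scintillation counting. Ki derived from IC50 by Cheng–Prusoff; mean of three independent experiments.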

[5] = molecular target: T2, 5-hydroxytryptamine receptor 1A; experiment: Binding affinity towards recombinant human Compound at 1 uM was tested for the inhibition of radioligand [3H]8-OH-DPAT binding to recombinant human 5-hydroxytryptamine 1A receptor was determined using [3H]8-OH-DPAT as radioligand
How it was run: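 Recombinant human 5-HT1A receptor expressed in CHO cell membranes. [3H]8-OH-DPAT binding for 60 min at 25 °C in Tris/NaCl/EDTA buffer, pH 7.4. Nonspecific binding defined with 10 μM metergoline. Percent inhibition measured at 1 μM test compound in duplicate; filtration and scintillation counting.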

T2 sequence (P08908 whole entry): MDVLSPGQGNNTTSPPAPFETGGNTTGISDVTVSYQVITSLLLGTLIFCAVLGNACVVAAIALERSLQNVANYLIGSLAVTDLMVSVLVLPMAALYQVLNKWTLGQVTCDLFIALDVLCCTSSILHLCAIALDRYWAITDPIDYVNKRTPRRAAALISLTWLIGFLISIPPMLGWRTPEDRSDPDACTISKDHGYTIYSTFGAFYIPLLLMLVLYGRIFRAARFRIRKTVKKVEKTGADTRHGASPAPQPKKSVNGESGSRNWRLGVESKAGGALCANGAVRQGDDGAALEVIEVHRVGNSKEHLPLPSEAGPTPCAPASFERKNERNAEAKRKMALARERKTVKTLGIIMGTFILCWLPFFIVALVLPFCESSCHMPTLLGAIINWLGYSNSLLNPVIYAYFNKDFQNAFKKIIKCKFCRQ
Histamine H1 receptor, sequence (P31389 whole entry): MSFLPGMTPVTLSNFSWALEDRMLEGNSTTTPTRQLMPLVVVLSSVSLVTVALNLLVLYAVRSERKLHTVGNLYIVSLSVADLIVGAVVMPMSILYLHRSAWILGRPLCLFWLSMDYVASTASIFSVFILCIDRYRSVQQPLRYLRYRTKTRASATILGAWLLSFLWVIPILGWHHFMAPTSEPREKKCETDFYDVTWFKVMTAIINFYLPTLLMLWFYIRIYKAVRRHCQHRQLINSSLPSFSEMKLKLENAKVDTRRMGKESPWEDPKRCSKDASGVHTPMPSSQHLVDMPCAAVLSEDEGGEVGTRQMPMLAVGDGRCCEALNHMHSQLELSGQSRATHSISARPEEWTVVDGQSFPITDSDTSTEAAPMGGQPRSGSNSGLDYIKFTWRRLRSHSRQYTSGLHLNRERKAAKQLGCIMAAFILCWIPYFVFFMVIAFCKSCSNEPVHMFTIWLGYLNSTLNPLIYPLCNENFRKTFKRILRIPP

Ratio [1]: 231
SMILES: Cc1ccc(N2C(=O)c3ccc(C(=O)NCCCN4CCN(c5ccccc5OC(C)C)CC4)cc3C2=O)cc1

inhibition [2]: 50%
SMILES: Cc1ccc(N2C(=O)c3ccc(C(=O)NC[C@H](O)CN4CCN(c5ccccc5OC(C)C)CC4)cc3C2=O)cc1

Ki [3]: 15 nM | Ki (Histamine H1 receptor): 38 nM | Ki [4]: 773 nM
SMILES: CC(C)Oc1ccccc1N1CCN(C[C@@H](O)CNC(=O)c2ccc3c(c2)C(=O)N(c2ccc(N(C)C)cc2)C3=O)CC1

Ki [5]: 0.79 nM
SMILES: CCOc1ccccc1OCCN[C@H](C)Cc1ccc(OC)c(S(N)(=O)=O)c1 [TAMSULOSIN]

Source: ChEMBL document CHEMBL1133729, “Design, synthesis, and structure-activity relationships of phthalimide-phenylpiperazines: a novel series of potent and selective alpha(1)(a)-adrenergic receptor antagonists” (J Med Chem, 2000)
